Measured values from ChEMBL document CHEMBL3102852, “Design, synthesis and cytotoxic activity of novel sulfonylurea derivatives of podophyllotoxin” (Bioorg Med Chem, 2014).

How the values were obtained:
Format in all cases: functional, cell-based
[1] = test system: DU-145; assay: Cytotoxicity against human DU145 cells after 72 hrs by sulforhodamine B assay; conditions: DU-145, 72 h
How it was run: (§1)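 Cells seeded at 3-5 × 10^3 per well in RPMI-1640 with 10% FBS containing various sample concentrations, incubated 72 h. Attached cells fixed with cold 50% trichloroacetic acid for 30 min, stained with 0.04% SRB for 30 min, bound dye solubilized in 10 mM Tris-base, absorbance read at 515 nm. Triplicate experiments; KBvin is a vincristine-selected MDR KB subline.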

[2] = test system: A549; assay: Cytotoxicity against human A549 cells after 72 hrs by sulforhodamine B assay; conditions: A549, 72 h; how it was run: as §1
[3] = Cytotoxicity against multidrug-resistant human KBVIN cells after 72 hrs by sulforhodamine B assay; how it was run: as §1
[4] = test system: KB; assay: Cytotoxicity against human KB cells after 72 hrs by sulforhodamine B assay; how it was run: as §1

Structure (SMILES): COc1cc([C@@H]2c3cc4c(cc3[C@@H](NC(=O)NS(=O)(=O)c3ccccc3)[C@H]3COC(=O)[C@H]23)OCO4)cc(OC)c1O
- IC50 [1]: 8.1 µM
- IC50 [2]: 8.25 µM
- IC50 [3]: 8.76 µM
- IC50 [4]: 8.38 µM

Structure (SMILES): COc1ccc(S(=O)(=O)NC(=O)N[C@@H]2c3cc4c(cc3[C@@H](c3cc(OC)c(O)c(OC)c3)[C@H]3C(=O)OC[C@@H]32)OCO4)cc1
- IC50 [1]: 9.66 µM
- IC50 [2]: 7.67 µM
- IC50 [3]: 8.79 µM
- IC50 [4]: 9.49 µM

Structure (SMILES): COc1cc([C@@H]2c3cc4c(cc3[C@@H](NC(=O)NS(=O)(=O)c3ccc(C)cc3)[C@H]3COC(=O)[C@H]23)OCO4)cc(OC)c1O
- IC50 [1]: > 20 µM
- IC50 [2]: > 20 µM
- IC50 [3]: > 20 µM
- IC50 [4]: > 20 µM

Structure (SMILES): COc1cc([C@@H]2c3cc4c(cc3[C@@H](NC(=O)NS(=O)(=O)c3ccc(C(C)C)cc3)[C@H]3COC(=O)[C@H]23)OCO4)cc(OC)c1O
- IC50 [1]: 9.32 µM
- IC50 [2]: 7.72 µM
- IC50 [3]: 8.35 µM
- IC50 [4]: 9.51 µM

Structure (SMILES): COc1cc([C@@H]2c3cc4c(cc3[C@@H](NC(=O)NS(=O)(=O)c3ccc(F)cc3)[C@H]3COC(=O)[C@H]23)OCO4)cc(OC)c1O
- IC50 [1]: 9.61 µM
- IC50 [2]: 7.82 µM
- IC50 [3]: 7.92 µM
- IC50 [4]: 9 µM

Structure (SMILES): COc1cc([C@@H]2c3cc4c(cc3[C@@H](NC(=O)NS(=O)(=O)c3ccc(Cl)cc3)[C@H]3COC(=O)[C@H]23)OCO4)cc(OC)c1O
- IC50 [1]: 11.5 µM
- IC50 [2]: 9.03 µM
- IC50 [3]: 7.95 µM
- IC50 [4]: 10.6 µM

Structure (SMILES): COc1cc([C@@H]2c3cc4c(cc3[C@@H](NC(=O)NS(=O)(=O)Cc3ccccc3)[C@H]3COC(=O)[C@H]23)OCO4)cc(OC)c1O
- IC50 [1]: 11.2 µM
- IC50 [2]: 8.63 µM
- IC50 [3]: 14 µM
- IC50 [4]: 11.8 µM

Structure (SMILES): COc1ccc(S(=O)(=O)NC(=O)N[C@@H]2c3cc4c(cc3[C@@H](c3cc(OC)c(O)c(OC)c3)[C@H]3C(=O)OC[C@@H]32)OCO4)c(OC)c1
- IC50 [1]: 8.51 µM
- IC50 [2]: 8 µM
- IC50 [3]: 8.56 µM
- IC50 [4]: 8.08 µM

Structure (SMILES): COc1cc([C@@H]2c3cc4c(cc3[C@@H](NC(=O)NS(=O)(=O)c3ccc5ccccc5c3)[C@H]3COC(=O)[C@H]23)OCO4)cc(OC)c1O
- IC50 [1]: 10.5 µM
- IC50 [2]: 8.49 µM
- IC50 [3]: 8.62 µM
- IC50 [4]: 9.7 µM

Structure (SMILES): COc1cc([C@@H]2c3cc4c(cc3[C@@H](NC(=O)NS(C)(=O)=O)[C@H]3COC(=O)[C@H]23)OCO4)cc(OC)c1OC
- IC50 [1]: > 20 µM
- IC50 [2]: > 20 µM
- IC50 [3]: > 20 µM
- IC50 [4]: > 20 µM

Structure (SMILES): CCS(=O)(=O)NC(=O)N[C@@H]1c2cc3c(cc2[C@@H](c2cc(OC)c(OC)c(OC)c2)[C@H]2C(=O)OC[C@@H]21)OCO3
- IC50 [1]: > 20 µM
- IC50 [2]: > 20 µM
- IC50 [3]: > 20 µM
- IC50 [4]: > 20 µM

Structure (SMILES): COc1cc([C@@H]2c3cc4c(cc3[C@@H](NC(=O)NS(=O)(=O)c3ccccc3)[C@H]3COC(=O)[C@H]23)OCO4)cc(OC)c1OC
- IC50 [1]: 1.44 µM
- IC50 [2]: 1.6 µM
- IC50 [3]: 1.76 µM
- IC50 [4]: 1.41 µM

Structure (SMILES): COc1cc([C@@H]2c3cc4c(cc3[C@@H](NC(=O)NS(=O)(=O)c3ccc(C)cc3)[C@H]3COC(=O)[C@H]23)OCO4)cc(OC)c1OC
- IC50 [1]: > 20 µM
- IC50 [2]: > 20 µM
- IC50 [3]: > 20 µM
- IC50 [4]: > 20 µM

Structure (SMILES): COc1cc([C@@H]2c3cc4c(cc3[C@@H](NC(=O)NS(=O)(=O)c3ccc(Cl)cc3)[C@H]3COC(=O)[C@H]23)OCO4)cc(OC)c1OC
- IC50 [1]: 1.75 µM
- IC50 [2]: 1.89 µM
- IC50 [3]: 2.01 µM
- IC50 [4]: 1.72 µM

Structure (SMILES): COc1cc([C@@H]2c3cc4c(cc3[C@@H](NC(=O)NS(C)(=O)=O)[C@H]3COC[C@H]23)OCO4)cc(OC)c1OC
- IC50 [1]: > 20 µM
- IC50 [2]: > 20 µM
- IC50 [3]: > 20 µM
- IC50 [4]: > 20 µM

Structure (SMILES): COc1cc([C@@H]2c3cc4c(cc3[C@@H](NC(=O)NS(=O)(=O)c3ccc(C(C)C)cc3)[C@H]3COC[C@H]23)OCO4)cc(OC)c1OC
- IC50 [1]: 11.9 µM
- IC50 [2]: 11.8 µM
- IC50 [3]: 13.2 µM
- IC50 [4]: 11 µM

Structure (SMILES): COc1ccc(S(=O)(=O)NC(=O)N[C@@H]2c3cc4c(cc3[C@@H](c3cc(OC)c(OC)c(OC)c3)[C@H]3COC[C@@H]32)OCO4)c(OC)c1
- IC50 [1]: 14.3 µM
- IC50 [2]: 14.9 µM
- IC50 [3]: > 20 µM
- IC50 [4]: 12 µM

Structure (SMILES): COc1cc([C@@H]2c3cc4c(cc3[C@@H](NC(=O)NS(C)(=O)=O)[C@H]3COC(=O)[C@H]23)OCO4)cc(OC)c1O
- IC50 [1]: > 20 µM
- IC50 [2]: > 20 µM
- IC50 [3]: > 20 µM
- IC50 [4]: > 20 µM

Structure (SMILES): CCS(=O)(=O)NC(=O)N[C@@H]1c2cc3c(cc2[C@@H](c2cc(OC)c(O)c(OC)c2)[C@H]2C(=O)OC[C@@H]21)OCO3
- IC50 [1]: > 20 µM
- IC50 [2]: > 20 µM
- IC50 [3]: > 20 µM
- IC50 [4]: > 20 µM

Structure (SMILES): CCCCS(=O)(=O)NC(=O)N[C@@H]1c2cc3c(cc2[C@@H](c2cc(OC)c(O)c(OC)c2)[C@H]2C(=O)OC[C@@H]21)OCO3
- IC50 [1]: 11.9 µM
- IC50 [2]: 7.96 µM
- IC50 [3]: 14 µM
- IC50 [4]: 10.9 µM

Structure (SMILES): COc1cc([C@@H]2c3cc4c(cc3[C@@H](O[C@@H]3O[C@@H]5CO[C@@H](C)O[C@H]5[C@H](O)[C@H]3O)[C@H]3COC(=O)[C@H]23)OCO4)cc(OC)c1O [ETOPOSIDE]
- IC50 [3]: > 20 µM
